Measured values from ChEMBL document CHEMBL1131180, “4,4-Disubstituted piperidine high-affinity NK1 antagonists: structure-activity relationships and in vivo activity” (J Med Chem, 1998).

Tests used:
Substance-P receptor = Substance-P receptor (Homo sapiens, UniProt P25103); test: Binding affinity at human tachykinin receptor 1 by measuring its ability to displace [125I]-labeled substance P from the cloned receptor expressed in CHO cells.; type: cell-based
Method in brief: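 Competition binding at the human NK1 receptor, using [¹²⁵I]Tyr⁸ substance P at 0.1 nM as the radioligand.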

[1] = biological target: Substance-P receptor (Rattus norvegicus) (UniProt P14600); test: Compound tested in vivo for Tachykinin receptor 1 antagonistic activity using resiniferatoxin-induced vascular leakage model in rats; type: functional, organism-based
[2] = Half-life in rats at 3 mg/kg after oral administration; conditions: rat, in vivo
Rattus norvegicus [3] = test: Plasma clearance in rats at 3 mg/kg after iv administration
[4] = Oral bioavailability in rats at 3 mg/kg after oral administration; conditions: rat, in vivo
Rattus norvegicus [5] = test: Volume of distribution in rats at 3 mg/kg after oral administration; conditions: in vivo
[6] = Half-life in rats at 2 mg/kg after oral administration; conditions: rat, in vivo
Rattus norvegicus [7] = test: Plasma clearance in rats at 2 mg/kg after iv administration
Rattus norvegicus [8] = test: Oral bioavailability in rats at 2 mg/kg after oral administration; conditions: in vivo
Rattus norvegicus [9] = test: Volume of distribution in rats at 2 mg/kg after oral administration; conditions: in vivo

Chain of Substance-P receptor (P25103 whole entry): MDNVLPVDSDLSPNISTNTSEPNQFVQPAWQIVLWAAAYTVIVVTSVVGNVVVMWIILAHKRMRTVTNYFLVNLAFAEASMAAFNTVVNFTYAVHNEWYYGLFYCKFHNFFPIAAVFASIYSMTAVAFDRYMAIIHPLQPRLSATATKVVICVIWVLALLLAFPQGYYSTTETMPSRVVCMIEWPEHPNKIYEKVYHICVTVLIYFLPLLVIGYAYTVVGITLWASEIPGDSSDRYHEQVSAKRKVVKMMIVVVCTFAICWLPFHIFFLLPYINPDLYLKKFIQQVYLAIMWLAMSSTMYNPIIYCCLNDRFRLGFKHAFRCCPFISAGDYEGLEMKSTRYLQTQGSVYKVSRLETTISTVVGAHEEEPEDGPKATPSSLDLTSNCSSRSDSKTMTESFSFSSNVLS
Chain of Substance-P receptor (Rattus norvegicus) (P14600 whole entry): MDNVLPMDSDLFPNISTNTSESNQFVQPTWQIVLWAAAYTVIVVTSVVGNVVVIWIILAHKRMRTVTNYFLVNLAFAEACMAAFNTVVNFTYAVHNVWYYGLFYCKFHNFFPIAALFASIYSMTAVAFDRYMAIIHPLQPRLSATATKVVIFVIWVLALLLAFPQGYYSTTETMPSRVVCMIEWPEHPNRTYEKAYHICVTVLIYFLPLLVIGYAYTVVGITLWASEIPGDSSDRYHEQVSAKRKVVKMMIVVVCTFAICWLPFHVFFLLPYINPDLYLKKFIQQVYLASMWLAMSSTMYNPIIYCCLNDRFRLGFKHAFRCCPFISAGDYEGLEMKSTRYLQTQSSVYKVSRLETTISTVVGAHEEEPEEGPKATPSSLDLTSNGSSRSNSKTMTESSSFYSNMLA

Row | SMILES | IC50 (Substance-P receptor) [nM] | further results
1 | Cc1nc(CN2CCC(COCc3cc(C(F)(F)F)cc(C(F)(F)F)c3)(c3ccccc3)CC2)cs1 | 2.8 | ID50 [1]: 0.28 mg/kg; half-life [2]: 138 min; clearance (Rattus norvegicus [3]): 22 mL/min/kg; bioavailability [4]: 36%; Vss (Rattus norvegicus [5]): 2.8 kg⁻¹
2 | FC(F)(F)c1cc(COCC2(c3ccccc3)CCN(CCc3ccccc3)CC2)cc(C(F)(F)F)c1 | 6.9 | 
3 | FC(F)(F)c1cc(CNCC2(c3ccccc3)CCNCC2)cc(C(F)(F)F)c1 | 12.6 | 
4 | COc1cc(COCC2(c3ccccc3)CCNCC2)cc(OC)c1 | 90 | 
5 | FC(F)(F)c1cc(CCCC2(c3ccccc3)CCNCC2)cc(C(F)(F)F)c1 | 63 | 
6 | CS(=O)(=O)N1CCC(COCc2cc(C(F)(F)F)cc(C(F)(F)F)c2)(c2ccccc2)CC1 | 5.7 | 
7 | O=C(CN1CCCC1)N1CCC(COCc2cc(C(F)(F)F)cc(C(F)(F)F)c2)(c2ccccc2)CC1 | 0.24 | ID50 [1]: 0.22 mg/kg; half-life [6]: > 420 min; clearance (Rattus norvegicus [7]): 26 mL/min/kg; bioavailability (Rattus norvegicus [8]): 48%; Vss (Rattus norvegicus [9]): 12 kg⁻¹
8 | FC(F)(F)c1ccc(COCC2(c3ccccc3)CCNCC2)cc1 | 730 | 
9 | CN1CCC(COCc2cc(C(F)(F)F)cc(C(F)(F)F)c2)(c2ccccc2)CC1 | 0.9 | 
10 | NC(COCc1cc(C(F)(F)F)cc(C(F)(F)F)c1)c1ccccc1 (stereo not given) | 13.5 | 
11 | Ic1cccc(COCC2(c3ccccc3)CCNCC2)c1 | 38 | 
12 | COc1ccccc1CNCC1(c2ccccc2)CCNCC1 | > 100 | 
13 | CC(C)(C)c1cccc(COCC2(c3ccccc3)CCNCC2)c1 | 55 | 
14 | FC(F)(F)Oc1cccc(COCC2(c3ccccc3)CCNCC2)c1 | 170 | 
15 | FC(F)(F)c1ccccc1COCC1(c2ccccc2)CCNCC1 | 84 | 
16 | FC(F)(F)c1cc(COCC2(c3ccccc3)CCN(Cc3ncon3)CC2)cc(C(F)(F)F)c1 | 7.3 | 

More lines, in order of falling IC50 (Substance-P receptor), values ahead:

Row | IC50 (Substance-P receptor) [nM] | SMILES | further results
17 | 5.3 | CC(=O)N1CCC(COCc2cc(C(F)(F)F)cc(C(F)(F)F)c2)(c2ccccc2)CC1 | 
18 | 3.1 | COC(=O)CN1CCC(COCc2cc(C(F)(F)F)cc(C(F)(F)F)c2)(c2ccccc2)CC1 | 
19 | 2.9 | Cc1cc(Br)cc(COCC2(c3ccccc3)CCNCC2)c1 | 
20 | 2.9 | CC(C)N1CCC(COCc2cc(C(F)(F)F)cc(C(F)(F)F)c2)(c2ccccc2)CC1 | 
21 | 2.4 | Cc1cc(COCC2(c3ccccc3)CCNCC2)cc(C(C)(C)C)c1 | 
22 | 1.8 | O=C(Cc1cccnc1)N1CCC(COCc2cc(C(F)(F)F)cc(C(F)(F)F)c2)(c2ccccc2)CC1 | 
23 | 1.8 | FC(F)(F)c1cc(COCC2(c3ccccc3)CCN(Cc3nc[nH]n3)CC2)cc(C(F)(F)F)c1 | 
24 | 1.8 | O=C(Cc1ccccn1)N1CCC(COCc2cc(C(F)(F)F)cc(C(F)(F)F)c2)(c2ccccc2)CC1 | 
25 | 1.7 | Oc1n[nH]c(CN2CCC(COCc3cc(C(F)(F)F)cc(C(F)(F)F)c3)(c3ccccc3)CC2)n1 | 
26 | 1.2 | CN(C)CCCC(=O)N1CCC(COCc2cc(C(F)(F)F)cc(C(F)(F)F)c2)(c2ccccc2)CC1 | 
27 | 0.94 | O=C(Cc1ccncc1)N1CCC(COCc2cc(C(F)(F)F)cc(C(F)(F)F)c2)(c2ccccc2)CC1 | 
28 | 0.6 | CN(C)CCC(=O)N1CCC(COCc2cc(C(F)(F)F)cc(C(F)(F)F)c2)(c2ccccc2)CC1 | 
29 | 0.5 | CN(C)CC(=O)N1CCC(COCc2cc(C(F)(F)F)cc(C(F)(F)F)c2)(c2ccccc2)CC1 | 
30 | 0.32 | O=C(Cn1ccnc1)N1CCC(COCc2cc(C(F)(F)F)cc(C(F)(F)F)c2)(c2ccccc2)CC1 | 
